In ChEMBL document CHEMBL4184229, “Synthesis, biological evaluation and docking study of a new series of di-substituted benzoxazole derivatives as selective COX-2 inhibitors and anti-inflammatory agents” (Bioorg Med Chem, 2018):
pIC50: −log10 of the molar value.

How the values were obtained:
[1] = target: T1, Prostaglandin G/H synthase 1 (Ovis aries, UniProt P05979); assay: Inhibition of ovine COX1 assessed as reduction in Prostaglandin production by enzyme immunoassay
T1 sequence (P05979 whole entry): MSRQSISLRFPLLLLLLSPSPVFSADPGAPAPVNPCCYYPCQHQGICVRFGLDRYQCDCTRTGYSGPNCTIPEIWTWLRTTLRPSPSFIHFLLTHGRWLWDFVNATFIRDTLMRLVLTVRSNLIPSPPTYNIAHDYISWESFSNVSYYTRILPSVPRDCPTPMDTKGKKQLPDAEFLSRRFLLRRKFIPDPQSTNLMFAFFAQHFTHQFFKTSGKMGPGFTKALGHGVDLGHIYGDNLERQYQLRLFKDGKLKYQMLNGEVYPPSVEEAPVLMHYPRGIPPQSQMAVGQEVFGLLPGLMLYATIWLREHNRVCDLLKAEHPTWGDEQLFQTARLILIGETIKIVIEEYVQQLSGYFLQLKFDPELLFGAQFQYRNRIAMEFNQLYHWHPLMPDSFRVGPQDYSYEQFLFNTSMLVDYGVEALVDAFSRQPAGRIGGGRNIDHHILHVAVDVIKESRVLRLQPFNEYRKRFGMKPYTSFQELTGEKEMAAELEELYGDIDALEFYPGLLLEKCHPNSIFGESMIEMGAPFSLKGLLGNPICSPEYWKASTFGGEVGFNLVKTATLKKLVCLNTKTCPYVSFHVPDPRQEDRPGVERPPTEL
How it was run: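 Enzyme immunoassay kit with ovine COX-1 (human recombinant COX-2 also supplied). Colour intensity read spectrophotometrically; signal is proportional to PG tracer bound to the well and inversely proportional to free PG in the well. Inhibition calculated against control incubations. IC50 taken from the log concentration vs % inhibition curve.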

[2] = system: Rattus norvegicus; assay: Ulcerogenicity in Wistar albino rat assessed as severity index at 60 mg/kg, po measured after 6 hrs; type: toxicity, organism-based; conditions: in vivo
[3] = system: Rattus norvegicus; assay: Anti-inflammatory activity against carrageenan-induced Wistar albino rat paw edema model assessed as inhibition of paw edema at 20 mg/kg, po pretreated for 30 mins followed by carrageenan-challenge measured at 1 hr interval for 3 hrs by plethysmographic method relative to control; type: functional
How it was run: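 Wistar albino rats housed at 25-28 °C, 50–65% relative humidity, 12 h light/dark cycle; five per group. Oral dosing; control group given an equivalent volume of normal saline. Half an hour later, 0.1 ml of 1.0% w/v carrageenan in 0.9% saline injected into the sub-plantar tissue of the hind paw. […] Values taken at 3 h as mean ± SEM; Tukey's test versus control.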

[4] = system: Rattus norvegicus; assay: Anti-inflammatory activity against carrageenan-induced Wistar albino rat paw edema model assessed as paw edema volume at 20 mg/kg, po pretreated for 30 mins followed by carrageenan-challenge measured immediately by plethysmographic method (reference value: 0.7 ml); type: functional
[5] = system: Rattus norvegicus; assay: Anti-inflammatory activity against carrageenan-induced Wistar albino rat paw edema model assessed as paw edema volume at 20 mg/kg, po pretreated for 30 mins followed by carrageenan-challenge measured after 3 hrs by plethysmographic method (reference value: 1.14 ml); type: functional

pIC50 [1]	SMILES	UI [2]	inhibition in vivo at 20 mg/kg [3]	Activity [4]	Activity [5]
4.99	COc1ccc(-c2nc3cc(NC(=O)c4ccccc4Br)ccc3o2)cc1OC				
5.28	COc1ccc(-c2nc3cc(NC(=O)c4cccc(C)c4)ccc3o2)cc1OC				
5.22	COc1cc(OC)cc(C(=O)Nc2ccc3oc(-c4ccc(OC)c(OC)c4)nc3c2)c1	2.1	68.2%	0.67 mL	0.81 mL
4.99	COc1ccc(-c2nc3cc(NC(=O)c4cc([N+](=O)[O-])ccc4Cl)ccc3o2)cc1OC				
5.09	COc1ccc(C(=O)Nc2ccc3oc(-c4ccc(OC)c(OC)c4)nc3c2)cc1OC				
5.05	COc1ccc(-c2nc3cc(NC(=O)c4cccc(Cl)c4)ccc3o2)cc1OC				
	CC(C)Cc1ccc(C(C)C(=O)O)cc1 (configuration not stated) [IBUPROFEN]	2.2	65.9%		
4.23	COc1ccc(-c2nc3cc(NC(=O)c4ccc(O)cc4)ccc3o2)cc1OC				
5.49	COc1ccc(-c2nc3cc(NC(=O)c4ccc([N+](=O)[O-])cc4)ccc3o2)cc1OC	1.8	79.5%	0.71 mL	0.8 mL
5.14	COc1ccc(-c2nc3cc(NC(=O)c4ccc(Cl)cc4)ccc3o2)cc1OC				
5.26	COc1ccc(-c2nc3cc(NC(=O)c4cccc([N+](=O)[O-])c4)ccc3o2)cc1OC		54.5%	0.57 mL	0.77 mL
5.11	COc1ccc(-c2nc3cc(NC(=O)c4ccc(C)cc4)ccc3o2)cc1OC				
5.99	COc1ccc(-c2nc3cc(NC(=O)c4ccccc4Cl)ccc3o2)cc1OC	0.8	84.1%	0.66 mL	0.74 mL
5.04	COc1ccc(-c2nc3cc(NC(=O)c4ccccc4C)ccc3o2)cc1OC				
4.79	COc1ccc(C(=O)Nc2ccc3oc(-c4ccc(OC)c(OC)c4)nc3c2)cc1				
5.21	COc1ccc(-c2nc3cc(NC(=O)c4ccccc4)ccc3o2)cc1OC				
5.29	COc1ccc(-c2nc3cc(NC(=O)c4ccc([N+](=O)[O-])cc4Cl)ccc3o2)cc1OC	1	72.7%	0.71 mL	0.77 mL
